Mdm2-MdmX inh: inhibitors of human Mdm2/MdmX interaction; O15151+Q00987; SaOS-2 split-luciferase Mdm2/MdmX complementation, luminescence; inhibition, % at 8 µM; hit rate 3% among 330,000; AID 485346;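 active = inhibition of at least 50% at 8 µM in the primary screen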
UPR CHOP act: apoptotic UPR (CHOP) activation; CHO-CHOP luciferase reporter, luminescence; percent of tunicamycin response over DMSO baseline; activation, % at 10 µM; hit rate 0.34% among 330,000;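 active = at 10 µM dose, activation of 40% or more, normalized to positive control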;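 also: 100% = tunicamycin at 10 µg/mL and 0% = DMSO alone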
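Assay system: CHO cells with stable CHOP pathway luciferase reporter; Buffer or medium: F12 plus 10% serum; Times: 16-18 h cell attachment, then 6 h compound exposure, 37 °C; Signal: luciferase luminescence; Read-out basis: percent activation relative to tunicamycin control; Control set: tunicamycin high control, DMSO low control.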
UPR XBP1 act: activators of adaptive arm of unfolded protein response (XBP1) | CHO-XBP1 luciferase reporter, IRE1-XBP1 UPR activation, luminescence; percent of tunicamycin response, DMSO as zero | activation, % at 20 µM | hit rate 0.33% among 330,000 | AID 463104;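 active = versus positive control, 20 µM dose yields 30% or more activation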;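 also: 100% = tunicamycin at 10 µg/mL and 0% = DMSO only wells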
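Material: CHO cell line with stable XBP1 luciferase reporter; schedule: 16-18 h cell attachment at 37 °C, then 6 h compound exposure; signal: glow luminescence from Steady-Glo reagent; medium: serum-containing F12 medium, 10% FBS; benchmarks: tunicamycin 10 µg/mL and vehicle-only wells; read-out: percent activation relative to tunicamycin reference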
ABHD5 PLIN5 PPI: ABHD5-PLIN5 protein interaction inhibition; Q00G26+Q8WTS1; Split G. princeps luciferase complementation, luminescence, 4 h; inhibition, % at 4 µM; hit rate 0.78% among 360,000; AID 602281;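 active = inhibition above the mean inhibition across every tested compound plus 3 SD, cut at about 22% in these data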;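 also: 0% = DMSO only wells and the 100% control is not disclosed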
Granule exo inh: blocks lytic granule exocytosis; TALL-104 LAMP-1 surface exposure, flow cytometry; cells stimulated with thapsigargin and PMA; inhibition, % at 10 µM; hit rate 0.66% among 360,000; AID 651702;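 active = inhibition above about 55%, limit read from the data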
Mdm2 MdmX conf: confirmation of human Mdm2/MdmX interaction inhibitors | Mdm2-MdmX binding, luminescent assay | shares compounds with Mdm2-MdmX inh | hit rate 55% among 10,000 | inhibition, % at 8 µM; in the data active = inhibition above about 40%
Full FLuc ctr: full-length luciferase inhibition in Mdm2/MdmX counter-screen; AID 504607; hit rate 77% among 6,200; shares compounds with Mdm2-MdmX inh; SaOS-2 full-length luciferase counterscreen, luminescence; inhibition, % at 8 µM;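 active = mean inhibition at 8 µM reaching about 37%, which flags the compound as non-specific, limit read from the data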;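 also: p53-null SaOS-2 cells with luciferase driven by a doxycycline-inducible promoter; compound on cells about two nights before reading with doxycycline added after day one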
* marks the source's active call; other numbers are inactive results; · = no result shown. This is a sample that favours compounds with a hit; in the whole collection about 4% have one here.

SMILES | Mdm2-MdmX inh | UPR CHOP act | UPR XBP1 act | ABHD5 PLIN5 PPI | Granule exo inh | Mdm2 MdmX conf | others
CCCC(=O)N1c2ccccc2[C@@H](N(C(C)=O)c2ccccc2)C[C@H]1C | 21 | 0 | 1 | 0 | 3 | ·
COc1cc(C)c(NC(=O)c2cccc(S(=O)(=O)N3CCCC3)c2)cc1OC | 13 | 0 | -3 | -2 | -5 | ·
Cc1cc(NC(=O)CCC(=O)N(CC(=O)NC2CCCC2)c2ccc(F)c(Cl)c2)no1 | -7 | 1 | -2 | -14 | -1 | ·
Cn1nnnc1Sc1ncnc2scc(-c3cccc4ccccc34)c12 | 97* | 1 | 4 | 3 | -1 | 55* | Full FLuc ctr=22
CCOC(=O)c1c(C)nc2sc(C(N)=O)c(N)c2c1-c1ccccc1 | 13 | -2 | 2 | -10 | -7 | ·
CC(Cl)C(=O)N1c2ccccc2CCc2ccccc21 (stereo not given) | 9 | 1 | 0 | 0 | -2 | ·
CC(CCc1ccccc1)NC(=O)COc1cc(F)ccc1[N+](=O)[O-] (stereo not given) | 6 | -2 | 0 | 4 | -13 | ·
CC(Sc1nnc(CN2CCCC2)n1Cc1ccccc1)C(=O)Nc1ccc(F)cc1 (stereo not given) | 7 | 1 | -5 | 5 | 3 | ·
CC(C)[C@H](NC(=O)c1ccccc1Cl)C(=O)Nc1nc(-c2ccccn2)cs1 | 64* | 0 | 0 | -3 | -1 | 53* | Full FLuc ctr=36
Cc1ccccc1OCc1nc2ccccc2c(=O)n1/N=C/c1cn[nH]c1-c1ccc(Br)cc1 | 69* | 2 | 4 | 10 | 7 | 24
COCCN1Cc2cccc(C(=O)Nc3ccc(-c4nc5ccccc5[nH]4)cc3)c2C1=O | 40 | 4 | 4 | 5 | -1 | ·
Cc1ccc(NC(=S)NCCC(c2ccccc2)c2ccccc2)c(C)c1 | 61* | 4 | 0 | -3 | 1 | 4
O=C(Nc1nc(-c2ccccn2)cs1)Nc1ccc(F)cc1F | 59* | 36 | 7 | -8 | 14 | 44* | Full FLuc ctr=51*
OC(CNCCc1ccccc1)COc1ccc(OCC(O)CNCCc2ccccc2)cc1 (stereo not given) | 99* | 4 | 4 | 9 | -1 | 76* | Full FLuc ctr=47*
COC(=O)[C@@H]1C[C@]2(OC(=O)c3ccccc3)C=CC(=O)C[C@@H]2N1C(=O)OCc1ccccc1 | 94* | 29 | 13 | 45* | -2 | 62* | Full FLuc ctr=34
O=C(CCl)N1c2ccccc2CCc2ccccc21 | 100* | 3 | -11 | 4 | 5 | 50* | Full FLuc ctr=12
COc1ccc(C2CC(=O)c3cnc(N)nc3C2)c(OC)c1 (stereo not given) | · | · | · | 7 | -4 | ·
Cc1ccc(-n2c(SCC(=O)NCc3ccco3)nc3sc(C)c(C)c3c2=O)cc1 | 11 | -2 | -4 | 3 | -2 | ·
O=c1[nH]c(=O)n(Cc2ccco2)c2c1C(C(F)(F)F)(C(F)(F)F)N=C(CCc1ccccc1)N2 | 51* | 8 | 14 | -1 | 1 | 39 | Full FLuc ctr=65*
N#Cc1ccccc1S(=O)(=O)N1CCN(c2nc(-c3cccnc3)nc3ccccc23)CC1 | 54* | 1 | 3 | 7 | 3 | 47* | Full FLuc ctr=76*
CN(C)CCN(C(=O)/C=C/c1cccs1)c1nc2ccc(Br)cc2s1 | 27 | 1 | 1 | 15 | 33 | ·
COc1ccc(C2c3ccc(O)cc3Oc3ncn(CCN4CCOCC4)c(=N)c32)cc1 (stereo not given) | 32 | 0 | 1 | 2 | -2 | ·
COc1ccc(Cl)cc1-c1nc(-c2ccc(Br)o2)no1 | 51* | 2 | 4 | -1 | -8 | 20
COc1ccc(S(=O)(=O)N2CCC3(CC2)CC(=O)c2ccccc2O3)cc1C | 21 | 0 | -1 | -4 | -4 | ·
COc1ccc(NC(=O)Cn2nnc(-c3ccccc3NC(=O)c3ccco3)n2)cc1 | 55* | -4 | 1 | -9 | -3 | 56* | Full FLuc ctr=16

Screens (PubChem)
